According to ChEMBL document CHEMBL2086249, “Use of small-molecule crystal structures to address solubility in a novel series of G protein coupled receptor 119 agonists: optimization of a lead and in vivo evaluation” (J Med Chem, 2012):
Blank lines part the entries; values can stand above or below the compound they belong to.

Legend:
physchem = conditions: pH 7.4
[1] = Apparent permeability across apical to basolateral side of human Caco2 cells at 10 uM; format: ADME, cell-based; conditions: Caco-2
[2] = Hydrolytic stability of the compound at pH 1 to 10; format: physicochemical; conditions: buffer
[3] = Plasma clearance in C57BL6 mouse at 2 mg/kg, iv and 5 mg/kg, po; format: ADME, organism-based
Method in brief: (§1)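 IV dose 2 mg/kg in 5% DMSO/95% (hydroxypropyl)-β-cyclodextrin; oral dose given as suspension in aqueous 0.1% pluronic F127, 5 mg/kg for mouse and rat, 13 mg/kg for dog. Dose volumes 5 mL/kg (mouse, rat) and 2 mL/kg (dog). Animals were C57BL6 mice, Han Wistar rats and beagle dogs.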

[4] = Plasma clearance in Han Wistar rat at 2 mg/kg, iv and 5 mg/kg, po; format: ADME, organism-based
Method in brief: as §1

[5] = Plasma clearance in Beagle dog at 2 mg/kg, iv and […] mg/kg, po; format: ADME, organism-based, Canis lupus familiaris
[6] = Volume of distribution at steady state in C57BL6 mouse at 2 mg/kg, iv and 5 mg/kg, po; format: ADME, organism-based; conditions: in vivo, read-out: Vdss
Method in brief: as §1

[7] = Volume of distribution at steady state in Beagle dog at 2 mg/kg, iv and 13 mg/kg, po; format: ADME, organism-based, Canis lupus familiaris; conditions: in vivo, read-out: Vdss
Method in brief: as §1

[8] = Volume of distribution at steady state in Han Wistar rat at 2 mg/kg, iv and 5 mg/kg, po; format: ADME, organism-based; conditions: in vivo, read-out: Vdss
Method in brief: as §1

[9] = Half life in C57BL6 mouse at 5 mg/kg, po; format: ADME, organism-based; parameters: dose 5 mg/kg, route oral; conditions: in vivo
Method in brief: (§2)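 Single-dose PK in C57BL6 mice, Han Wistar rats and beagle dogs. Intravenous 2 mg/kg in 5% DMSO/95% (hydroxypropyl)-β-cyclodextrin. Oral dosing as a suspension in aqueous 0.1% (w/v) pluronic F127, at 5 mg/kg for mouse and rat and 13 mg/kg for dog. Dose volume 5 mL/kg for rodents and 2 mL/kg for dog.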

[10] = Half life in Han Wistar rat at 5 mg/kg, po; format: ADME, organism-based; parameters: dose 5 mg/kg, route oral; conditions: in vivo
Method in brief: as §2

[11] = Half life in Beagle dog at 13 mg/kg, po; format: ADME, organism-based, Canis lupus familiaris; parameters: dose 13 mg/kg, route oral; conditions: in vivo
Method in brief: as §2

[12] = Half life in C57BL6 mouse at 2 mg/kg, iv; format: ADME, organism-based; parameters: dose 2 mg/kg, route intravenous; conditions: in vivo
Method in brief: as §2

[13] = Half life in Han Wistar rat at 2 mg/kg, iv; format: ADME, organism-based; parameters: dose 2 mg/kg, route intravenous; conditions: in vivo
Method in brief: as §2

[14] = Half life in Beagle dog at 2 mg/kg, iv; format: ADME, organism-based, Canis lupus familiaris; parameters: dose 2 mg/kg, route intravenous; conditions: in vivo
Method in brief: as §2

[15] = Oral bioavailability in C57BL6 mouse at 5 mg/kg; format: ADME, organism-based; conditions: in vivo
Method in brief: as §1

[16] = Oral bioavailability in Han Wistar rat at 5 mg/kg; format: ADME, organism-based; conditions: in vivo
Method in brief: as §1

[17] = Oral bioavailability in Beagle dog at 13 mg/kg; format: ADME, organism-based, Canis lupus familiaris; conditions: in vivo
Method in brief: as §2

[18] = Intrinsic clearance in mouse hepatocytes assessed per million cells; format: ADME, cell-based, Hepatocyte; conditions: read-out: CLH
[19] = Intrinsic clearance in rat hepatocytes assessed per million cells; format: ADME, cell-based, Hepatocyte; conditions: read-out: CLH
[20] = Intrinsic clearance in dog hepatocytes assessed per million cells; format: ADME, cell-based, Canis lupus familiaris, Hepatocyte; conditions: read-out: CLH
[21] = Drug excretion in bile-duct cannulated Han Wistar rat bile; format: ADME; conditions: in vivo
[22] = Drug excretion in bile-duct cannulated Han Wistar rat urine; format: ADME; conditions: in vivo
[23] = Cmax in C57BL6 mouse at 5 mg/kg; format: ADME, organism-based; parameters: dose 5 mg/kg; conditions: in vivo
[24] = Cmax in C57BL6 mouse at 30 mg/kg; format: ADME, organism-based; parameters: dose 30 mg/kg; conditions: in vivo
[25] = Cmax in C57BL6 mouse at 100 mg/kg; format: ADME, organism-based; parameters: dose 100 mg/kg; conditions: in vivo
[26] = Cmax in Han Wistar rat at 5 mg/kg; format: ADME, organism-based; parameters: dose 5 mg/kg; conditions: in vivo
[27] = Cmax in Han Wistar rat at 100 mg/kg; format: ADME, organism-based; parameters: dose 100 mg/kg; conditions: in vivo
[28] = Cmax in Beagle dog at 1 mg/kg; format: ADME, organism-based, Canis lupus familiaris; parameters: dose 1 mg/kg; conditions: in vivo
[29] = Cmax in Beagle dog at 5 mg/kg; format: ADME, organism-based, Canis lupus familiaris; parameters: dose 5 mg/kg; conditions: in vivo
[30] = Cmax in Beagle dog at 10 mg/kg; format: ADME, organism-based, Canis lupus familiaris; parameters: dose 10 mg/kg; conditions: in vivo
[31] = Cmax in Beagle dog at 50 mg/kg; format: ADME, organism-based, Canis lupus familiaris; parameters: dose 50 mg/kg; conditions: in vivo
[32] = AUC (0 to 12 hrs) in C57BL6 mouse at 5 mg/kg; format: ADME, organism-based; parameters: time < 12 hr, dose 5 mg/kg; conditions: plasma
[33] = AUC (0 to 6 hrs) in C57BL6 mouse at 30 mg/kg; format: ADME, organism-based; parameters: time < 6 hr, dose 30 mg/kg; conditions: plasma
[34] = AUC (0 to 12 hrs) in C57BL6 mouse at 100 mg/kg; format: ADME, organism-based; parameters: time < 12 hr, dose 100 mg/kg; conditions: plasma
[35] = AUC (0 to 24 hrs) in Han Wistar rat at 5 mg/kg; format: ADME, organism-based; parameters: time < 24 hr, dose 5 mg/kg; conditions: plasma
[36] = AUC (0 to 24 hrs) in Han Wistar rat at 100 mg/kg; format: ADME, organism-based; parameters: time < 24 hr, dose 100 mg/kg; conditions: plasma
[37] = AUC (0 to 24 hrs) in Beagle dog at 1 mg/kg; format: ADME, organism-based, Canis lupus familiaris; parameters: time < 24 hr, dose 1 mg/kg; conditions: plasma
[38] = AUC (0 to 24 hrs) in Beagle dog at 5 mg/kg; format: ADME, organism-based, Canis lupus familiaris; parameters: time < 24 hr, dose 5 mg/kg; conditions: plasma
[39] = AUC (0 to 24 hrs) in Beagle dog at 10 mg/kg; format: ADME, organism-based, Canis lupus familiaris; parameters: time < 24 hr, dose 10 mg/kg; conditions: plasma
[40] = AUC (0 to 24 hrs) in Beagle dog at 50 mg/kg; format: ADME, organism-based, Canis lupus familiaris; parameters: time < 24 hr, dose 50 mg/kg; conditions: plasma

logD (physchem; octanol/phosphate buffer): > 4.3
SMILES: C[C@@H]1CN(C(=O)OC(C)(C)C)CCN1c1ncc(OCc2ccc(-n3cnnn3)cc2)cn1

logD (physchem; octanol/phosphate buffer): 3.7
SMILES: C[C@@H]1CN(C(=O)OC(C)(C)C)CCN1c1ncc(OCc2ccc(S(C)(=O)=O)cc2F)cn1

logD (physchem; octanol/phosphate buffer): 3.3
SMILES: C[C@@H]1CN(C(=O)OC(C)(C)C)CCN1c1ncc(OCc2ccc(S(C)(=O)=O)cc2C#N)cn1

logD (physchem; octanol/water): 3
SMILES: C[C@@H]1CN(C(=O)OC(C)(C)C)CCN1c1ncc(OCc2ccc(S(C)(=O)=O)cn2)cn1

logD (physchem; octanol/phosphate buffer): 3.4
SMILES: CC(C)(C)OC(=O)N1CCN(c2ncc(OCc3ccncc3)cn2)CC1

logD (physchem; octanol/phosphate buffer): 3.7
SMILES: Cc1cc(COc2cnc(N3CCN(C(=O)OC(C)(C)C)CC3)nc2)ccn1

logD (physchem; octanol/water): 3.8
SMILES: Cc1cnccc1COc1cnc(N2CCN(C(=O)OC(C)(C)C)CC2)nc1

logD (physchem; octanol/phosphate buffer): 3.8
SMILES: COc1cnccc1COc1cnc(N2CCN(C(=O)OC(C)(C)C)CC2)nc1

logD (physchem; octanol/phosphate buffer): 3.6
SMILES: CC(C)(C)OC(=O)N1CCN(c2ncc(OCc3ccncc3F)cn2)CC1

logD (physchem; octanol/phosphate buffer): 2.8
SMILES: CC(C)(C)OC(=O)N1CCN(c2ncc(OCc3ccncc3C#N)cn2)CC1

logD (physchem; octanol/phosphate buffer): 3.8
SMILES: Cc1cnccc1COc1cnc(N2CCN(C(=O)OC(C)(C)C)C[C@H]2C)nc1

logD (physchem; octanol/phosphate buffer): 3
SMILES: C[C@@H]1CN(C(=O)OCC(F)(F)F)CCN1c1ncc(OCc2ccncc2C#N)cn1

logD (physchem; octanol/phosphate buffer): 3.4
SMILES: C[C@@H]1CN(c2ncc(F)cn2)CCN1c1ncc(OCc2ccncc2C#N)cn1

Papp A→B at 10 µM [1]: 85 ×10⁻⁶ cm/s
Stability [2]: Stable
clearance [3]: 49 mL/min/kg
clearance [4]: 28 mL/min/kg
clearance [5]: 3.6 mL/min/kg
Vd [6]: 2.4 L/kg
Vd [7]: 4.1 L/kg
Vd [8]: 5.1 L/kg
half-life [9]: 1 h
half-life [10]: 6 h
half-life [11]: 5 h
half-life [12]: 1 h
half-life [13]: 3 h
half-life [14]: 11 h
bioavailability [15]: 22%
bioavailability [16]: 29%
bioavailability [17]: 24%
hepatocyte CLint [18]: 67 µL/min/1e6 cells
hepatocyte CLint [19]: 29 µL/min/1e6 cells
hepatocyte CLint [20]: 5.6 µL/min/1e6 cells
Drug excretion [21]: Active
Drug excretion [22]: Active
Cmax [23]: 400 nM
Cmax [24]: 3500 nM
Cmax [25]: 14000 nM
Cmax [26]: 700 nM
Cmax [27]: 6300 nM
Cmax [28]: 600 nM
Cmax [29]: 2500 nM
Cmax [30]: 1300 nM
Cmax [31]: 10000 nM
AUC(0-t) at 12 h [32]: 0.7 µM·h
AUC(0-t) at 6 h [33]: 6.4 µM·h
AUC(0-t) at 12 h [34]: 42 µM·h
AUC(0-t) at 24 h [35]: 2.7 µM·h
AUC(0-t) at 24 h [36]: 97 µM·h
AUC(0-t) at 24 h [37]: 4 µM·h
AUC(0-t) at 24 h [38]: 14 µM·h
AUC(0-t) at 24 h [39]: 11 µM·h
AUC(0-t) at 24 h [40]: 119 µM·h
logD (physchem; octanol/phosphate buffer): 3.3
SMILES: CC(C)c1nc(N2CCN(c3ncc(OCc4ccncc4C#N)cn3)[C@H](C)C2)no1

logD (physchem; octanol/phosphate buffer): 3.1
SMILES: C[C@@H]1CN(c2noc(C3CC3)n2)CCN1c1ncc(OCc2ccncc2C#N)cn1

logD (physchem; octanol/phosphate buffer): 4
SMILES: C[C@@H]1CN(c2noc(C(F)(F)F)n2)CCN1c1ncc(OCc2ccncc2C#N)cn1

logD (physchem; octanol/water): 2.9
SMILES: C[C@@H]1CN(c2noc(C(F)F)n2)CCN1c1ncc(OCc2ccncc2C#N)cn1

logD (physchem; octanol/phosphate buffer): 3.5
SMILES: C[C@@H]1CN(c2nc(C3CC3)no2)CCN1c1ncc(OCc2ccncc2C#N)cn1

logD (physchem; octanol/water): 3.1
SMILES: C[C@@H]1CN(c2nc(C(F)(F)F)no2)CCN1c1ncc(OCc2ccncc2C#N)cn1
